Series [1] relates to atherosclerotic plaques, VCAM-1. Description: Ex vivo uptake of 18F-4V in excised aortas. Set-up: species or system mouse.
Series [2] in a line: Biodistribution by gamma counting of harvested organs. Type of series: in vivo. The note with it: mouse, iv, 150 uCi, total radioactivity. The procedure, abridged: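 Test compound (¹⁸F-labelled peptide, 150 μCi) injected into the tail vein of 6 wild-type mice under isoflurane anaesthesia. Mice were killed at 4 h and perfused with saline. Organs and feces were harvested and counted in a gamma counter. Counts were corrected for decay and residual injection-site activity and expressed as %ID per gram tissue, mean±SEM.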

For series [3], the system named is infarcted myocardium, VCAM-1. Description: 18F-4V uptake after myocardial infarction. Type of series: in vivo, mouse. The note with it: mice 5 days after MI, without antibody blocking.
Series [4] has as its system VCAM-1 expression in atherosclerotic plaques. Description: In vivo PET-CT imaging of aortic root. Also on record: species or system mouse. The note with it: apoE-/- mice, PET-CT initiated 1 hour after injection, mean±SEM.
Series [5] has as its system rejected cardiac allograft, VCAM-1. Kind of series: 18F-4V uptake in heterotopic allograft heart transplant rejection. Type of series: in vivo, mouse. The conditions noted are these: day 7 after heart transplantation.

Bridges are numbered along the chain shown (N, C = ends). Roman numbers before positions name the chains, in order. Where no end group is shown, it is not given here. The star is where a group is joined. X1 = O=C(CON=Cc1ccc(F)cc1)*

On to “I: VHPKQHRGGSYKKK(X1) / II: VHPKQHRGGSYK / III: VHPKQHRGGSY / IV: VHPKQHRGGSY (amide I:12-IV:C, I:13-II:C, II:12-III:C) [^18F-4V]”, for which, in series [1] (apoE-/- mice, ex vivo, mean±SEM), the “ex vivo %IDGT in murine atheroma” value is reported as 5.9±1.5 %IDGT. Moreover, the “uptake in the aortic root, higher in apoE-/- mice compared to wild type” value in series [1] (excised aortas, apoE-/- vs wild-type mice, p < 0.05) was determined as 312%. Further, the tissue uptake at 4 h was found to be 1.3 ± 0.4 %ID/g in series [2] (aorta); 1.3 ± 0.4 %ID/g in series [2] (bone); 1.5 ± 0.5 %ID/g in series [2] (esophagus); 1.7 ± 0.1 %ID/g in series [2] (fat); 0.6 ± 0.2 %ID/g in series [2] (heart); 13.2 ± 2.8 %ID/g in series [2] (kidney). Further, the tissue uptake at 4 h in series [2] (large intestine) turned out to be 1.4 ± 0.5 %ID/g; in series [2] (liver) it was 3.7 ± 1.1 %ID/g; in series [2] (lung), 2.2 ± 0.8 %ID/g; in series [2] (lymph node), 3.7 ± 0.3 %ID/g; in series [2] (skeletal muscle), 0.7 ± 0.3 %ID/g; in series [2] (skin) it was 1.7 ± 0.6 %ID/g. The tissue uptake at 4 h in series [2] (small intestine) came out at 1.9 ± 0.4 %ID/g; in series [2] (spleen) it was 2.1 ± 0.6 %ID/g; in series [2] (stomach), 1.7 ± 1.1 %ID/g; in series [2] (thymus), 0.9 ± 0.3 %ID/g; in series [2] (whole blood) it was 1.5 ± 0.4 %ID/g. For the same substance, the dose excreted at 4 h in series [2] (feces) amounted to 0.2 ± 0.1%. In addition, in series [3], the “infarct activity to background ratio” value came to 3.1. The “PET signal in murine atheroma (standard uptake value)” value in series [4] turned out to be 0.31±0.02 SUV. Also, the “graft to background ratio after pre-injection of VCAM-1 targeted antibody” value in series [5] (pre-injection with VCAM-1 targeted antibody) amounted to 1.4. The “graft to background ratio” value in series [5] (without antibody blocking) was 2.4.

The tissue uptake is the share of the injected amount in each gram of the tissue.

The values above are taken from article PMC2773129 (JACC. Cardiovascular imaging, 2009).
